Measured values taken from PMC4304477 (Journal of the American Chemical Society, 2014).

Legend:
P. aeruginosa PBP4 = assay type: biochemical
Outline: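 His-tagged P. aeruginosa PBP4 (residues 23–476) was expressed in E. coli Lemo21(DE3), passed twice over a chelating column and dialysed into 50 mM Tris pH 7.6, 0.5 M NaCl. It was used within 5 days and quantified by A280 (ε 62 005 M–1cm–1). Synthetic substrate at 0.125–5 mM was reacted in 50 mM Tris, 0.1 M NaCl, pH 7.6, 25 °C. After 30 min, one volume of 0.2% TFA was added. D-Ala-loss products were quantified by C18 HPLC against an internal standard to give steady-state kcat and Km.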

PBPs, including PBP4 = details: background statement, no reference given; cited from earlier work
[1] = tested on: AmpC β-lactamase production; details: background statement, no reference given; cited from earlier work

Molecule	kcat comparison in words (P. aeruginosa PBP4; 18 vs 19, pH 7.6, 25 °C)	turnover product (P. aeruginosa PBP4; PBP4, t = 30 min, LC/MS TIC, comparison with authentic synthetic 31)	PBP inhibition (PBPs, including PBP4)	AmpC β-lactamase induction [1]
NAM-L-Ala-D-γ-Glu-meso-DAP-D-Ala-D-Ala [Compound 18]	slightly higher than for 19	This new peak was proven to be compound 31	–	–
CO[C@@]1(NC(=O)Cc2cccs2)C(=O)N2C(C(=O)O)=C(COC(N)=O)CS[C@@H]21 [cefoxitin]	–	–	inhibits PBPs, including PBP4	a high inducer of AmpC β-lactamase production
